Calls of active or inactive are those of the source. The rule behind the calls is not given here.
What was measured:
[1] = target: T1, Dihydrofolate reductase (Homo sapiens, UniProt P00374); experiment: Competitive inhibition of human dihydrofolate reductase by spectrophotometry
T1 sequence (P00374 whole entry): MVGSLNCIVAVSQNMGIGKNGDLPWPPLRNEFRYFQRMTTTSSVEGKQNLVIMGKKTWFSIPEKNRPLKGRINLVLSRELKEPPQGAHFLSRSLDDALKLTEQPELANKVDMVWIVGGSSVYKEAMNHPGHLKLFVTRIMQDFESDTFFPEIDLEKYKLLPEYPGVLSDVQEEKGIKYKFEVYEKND

[2] = test system: MCF7; experiment: Cytotoxicity against human MCF7 cells assessed as cell growth at 10^-4 M after 48 hrs by alamar blue assay relative to untreated control; type: functional; conditions: MCF7, 48 h, read-out: Activity
Method in brief: (§1)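 Three-cell-line prescreen. Each line was inoculated and preincubated on a microtiter plate, then the agent was added at a single concentration (10^-4 or 10^-5 M) and incubated 48 h. Endpoint was measured with alamar blue, and growth is reported as a percentage of untreated control cells.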

[3] = test system: NCI-H460; experiment: Cytotoxicity against human NCI-H460 cells assessed as cell growth at 10^-4 M after 48 hrs by alamar blue assay relative to untreated control; type: functional; conditions: NCI-H460, 48 h, read-out: Activity; method in brief: as §1
[4] = test system: SF-268; experiment: Cytotoxicity against human SF268 cells assessed as cell growth at 10^-4 M after 48 hrs by alamar blue assay relative to untreated control; type: functional; conditions: SF-268, 48 h, read-out: Activity
Method in brief: (§2)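 Three-cell-line prescreen at NCI. Each line was seeded and pre-incubated, then given a single concentration (10^-4 or 10^-5 M) and incubated for 48 h. The end-point was alamar blue. The value is percent growth of treated cells versus untreated control cells, with negative numbers indicating cell kill.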

[5] = target: Thymidylate synthase (Homo sapiens, UniProt P04818); experiment: Competitive inhibition of human thymidylate synthase by spectrophotometry
[6] = test system: SF-268; experiment: Cytotoxicity against human SF268 cells assessed as cell growth at 10^-5 M after 48 hrs by alamar blue assay relative to untreated control; type: functional; conditions: SF-268, 48 h, read-out: Activity; method in brief: as §2
[7] = test system: NCI-H460; experiment: Cytotoxicity against human NCI-H460 cells assessed as cell growth at 10^-5 M after 48 hrs by alamar blue assay relative to untreated control; type: functional; conditions: NCI-H460, 48 h, read-out: Activity; method in brief: as §1
[8] = test system: MCF7; experiment: Cytotoxicity against human MCF7 cells assessed as cell growth at 10^-5 M after 48 hrs by alamar blue assay relative to untreated control; type: functional; conditions: MCF7, 48 h, read-out: Activity; method in brief: as §1
[9] = target: Dihydrofolate reductase (Homo sapiens) (UniProt P00374); experiment: Competitive inhibition of human dihydrofolate reductase at 10 uM by spectrophotometry

Compound | Ki [1] [µM] | Ki [5] [µM] | inhibition [9] | growth at 100 µM [2] [%] | growth at 100 µM [3] [%] | growth at 100 µM [4] [%] | growth at 10 µM [6] [%] | growth at 10 µM [7] [%] | growth at 10 µM [8] [%]
C#CCN(Cc1nc2cc(C(F)(F)F)ccc2nc1-c1ccccc1)c1cc(OC)c(OC)c(OC)c1 | 4 | 5 |  | 64 | 104 | 102 |  |  | 
CN(Cc1nc2cc(C(F)(F)F)ccc2nc1-c1ccccc1)c1ccc(Cl)cc1 | 5 |  |  |  |  |  | 108 | 118 | 109
CCN(Cc1nc2cc(C(F)(F)F)ccc2nc1-c1ccccc1)c1ccc(OC)cc1 | 7 |  |  | 54 | 63 | 89 |  |  | 
CCN(Cc1nc2cc(C(F)(F)F)ccc2nc1-c1ccccc1)c1ccc(C)cc1 | 4 |  |  |  |  |  |  |  | 
CCOC(=O)Cc1ccc(N(C)Cc2nc3cc(C(F)(F)F)ccc3nc2-c2ccccc2)cc1 |  |  | inactive | 105 | 125 | 107 |  |  | 
CCN(Cc1nc2cc(C(F)(F)F)ccc2nc1-c1ccccc1)c1ccc(OC(F)(F)F)cc1 | 5 |  |  | 61 | 83 | 85 |  |  | 
CN(Cc1nc2cc(C(F)(F)F)ccc2nc1-c1ccccc1)c1ccc(F)cc1 | 5 |  |  | 180 | 119 | 125 |  |  | 
C#CCN(Cc1nc2cc(C(F)(F)F)ccc2nc1-c1ccccc1)c1ccc(C(F)(F)F)cc1F |  |  |  | 87 | 61 | 110 |  |  | 
CCN(Cc1nc2cc(C(F)(F)F)ccc2nc1-c1ccccc1)c1ccc(F)c(F)c1 | 5 |  |  |  |  |  | 94 | 81 | 73
CCOC(=O)CC[C@H](NC(=O)c1ccc(N(CC)Cc2nc3cc(C(F)(F)F)ccc3nc2-c2ccccc2)cc1)C(=O)OCC | 4 |  |  |  |  |  |  |  | 
C#CCN(Cc1nc2cc(C(F)(F)F)ccc2nc1-c1ccccc1)c1ccc(Cl)cc1 | 4 |  |  | 67 | 85 | 84 |  |  | 
CCN(Cc1nc2cc(C(F)(F)F)ccc2nc1-c1ccccc1)c1cc(OC)c(OC)c(OC)c1 | 6 |  |  |  |  |  |  |  | 
COc1ccc(N(C)Cc2nc3cc(C(F)(F)F)ccc3nc2-c2ccccc2)cc1OC | 8 |  |  | 54 | 88 | 103 |  |  | 
COc1cc(N(C)Cc2nc3cc(C(F)(F)F)ccc3nc2-c2ccccc2)cc(OC)c1OC | 5 |  |  | 61 | 77 | 97 |  |  | 
CN(Cc1nc2cc(C(F)(F)F)ccc2nc1-c1ccccc1)c1ccc(F)c(F)c1 | 4 | 0.27 |  |  |  |  | 97 | 88 | 114
Cc1ccc(N(C)Cc2nc3cc(C(F)(F)F)ccc3nc2-c2ccccc2)cc1 | 11 |  |  |  |  |  | 121 | 116 | 115

More lines, in order of falling Ki [1], values ahead:

Ki [1] [µM] | Ki [5] [µM] | inhibition [9] | Compound | growth at 100 µM [2] [%] | growth at 100 µM [3] [%] | growth at 100 µM [4] [%] | growth at 10 µM [6] [%] | growth at 10 µM [7] [%] | growth at 10 µM [8] [%]
3 |  |  | C#CCN(Cc1nc2cc(C(F)(F)F)ccc2nc1-c1ccccc1)c1ccc(CC(=O)OCC)cc1 | 106 | 115 | 111 |  |  | 
3 |  |  | CCOC(=O)Cc1ccc(N(CC)Cc2nc3cc(C(F)(F)F)ccc3nc2-c2ccccc2)cc1 |  |  |  |  |  | 
3 |  |  | C#CCN(Cc1nc2cc(C(F)(F)F)ccc2nc1-c1ccccc1)c1ccc(OC)c(OC)c1 | 119 | 80 | 109 |  |  | 
3 |  |  | C#CCN(Cc1nc2cc(C(F)(F)F)ccc2nc1-c1ccccc1)c1ccc(OC)cc1 | 82 | 98 | 103 |  |  | 
3 |  |  | CCN(Cc1nc2cc(C(F)(F)F)ccc2nc1-c1ccccc1)c1ccc(F)cc1 |  |  |  | 102 | 92 | 103
3 |  |  | COc1ccc(N(C)Cc2nc3cc(C(F)(F)F)ccc3nc2-c2ccccc2)cc1 | 105 | 125 | 107 |  |  | 
3 |  |  | CCN(Cc1nc2cc(C(F)(F)F)ccc2nc1-c1ccccc1)c1ccc(Cl)cc1 | 46 | 68 | 81 |  |  | 
3 |  |  | CN(Cc1nc2cc(C(F)(F)F)ccc2nc1-c1ccccc1)c1ccc(OC(F)(F)F)cc1 |  |  |  |  |  | 
2 |  |  | C#CCN(Cc1nc2cc(C(F)(F)F)ccc2nc1-c1ccccc1)c1ccccc1Cl | 102 | 101 | 87 |  |  | 
0.2 |  |  | CCOC(=O)CC[C@H](NC(=O)c1ccc(N(C)Cc2nc3cc(C(F)(F)F)ccc3nc2-c2ccccc2)cc1)C(=O)OCC |  |  |  |  |  | 
